Measured values from ChEMBL document CHEMBL4406851, “Design, synthesis and biological evaluation of cinnamic acid derivatives with synergetic neuroprotection and angiogenesis effect” (Eur J Med Chem, 2019).

What was measured:
Parameters in all cases: scale not given: the % may be the effect or the level left
[1] = Inhibition of H2O2-induced apoptosis in human HBMEC2 cells assessed as normal cells at 1.56 uM preincubated for 24 hrs followed by H2O2 addition measured after 4 hrs by Annexin V-FITC/propidium iodide staining based flow cytometry (reference value: 62.1 %); assay type: functional, HBMEC-2
Outline: (§1)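 Cells were seeded at 3.5×10^4 cells/mL in 6-well plates at 37 °C, 5% CO2. Compound was added at three concentrations for 24 h, then H2O2 (4.8 mM stock solution) to model and drug wells for 4 h. Cells were collected, washed in cold PBS and resuspended in annexin-binding buffer. Staining was annexin V-FITC 10 min, then PI 5 min, in the dark, followed by flow cytometry with quadrant gating.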

[2] = Inhibition of H2O2-induced apoptosis in human HBMEC2 cells assessed as late apoptotic cells at 3.13 uM preincubated for 24 hrs followed by H2O2 addition measured after 4 hrs by Annexin V-FITC/propidium iodide staining based flow cytometry (reference value: 29.4 %); assay type: functional, HBMEC-2; outline: as §1
[3] = Inhibition of H2O2-induced apoptosis in human HBMEC2 cells assessed as necrotic cells at 1.56 uM preincubated for 24 hrs followed by H2O2 addition measured after 4 hrs by Annexin V-FITC/propidium iodide staining based flow cytometry (reference value: 0.4 %); assay type: functional, HBMEC-2; outline: as §1
SH-SY5Y = assay: Inhibition of H2O2-induced apoptosis in human SH-SY5Y cells assessed as necrotic cells at 3.13 uM preincubated for 24 hrs followed by H2O2 addition measured after 4 hrs by Annexin V-FITC/propidium iodide staining based flow cytometry (reference value: 0.9 %); assay type: functional; outline: as §1

COc1cc(CNC(=O)/C=C/c2cc(OC)c(OC)cc2OC)ccc1O
Activity [1]: 70.6% | Activity [2]: 10.5% | Activity [3]: 1% | Activity (SH-SY5Y): 0.1%
